Screening results deposited in PubChem BioAssay by several laboratories.
PfM18AAP inh: blocks P. falciparum M18 aspartyl aminopeptidase; recombinant PfM18AAP, H-Glu-NHMec fluorogenic cleavage; inhibition, % at 7.35 µM; 1.2% of 290,000 active; AID 1822;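 active = inhibition above the campaign mean inhibition over all tested compounds plus 3 SD, cut at about 28% in these data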;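 also: 0% = plate median of test compound wells and 100% = 2 mM ZnCl2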
GAA850 FXN act: frataxin GAA850 promoter activation | HEK293 lucGAA850 FXN promoter luciferase reporter, 24 h; percent of 10 µM SAHA response | activation, % at 6 µM | 0.56% of 360,000 active | AID 540364;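 active = activation above the average of all compounds screened plus 3 SD, cutoff fixed separately per campaign, cut at about 7.5% in these data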;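 also: 0% = DMSO wells and 100% = 10 µM SAHA wells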
HDAC3 inh: human HDAC3 inhibition; recombinant HDAC3, fluorogenic peptide/trypsin coupled, fluorescence; inhibition, % at 8.3 µM; O15379; 0.15% of 320,000 active; in the data active = inhibition above about 26%, passing the limit was not always enough
AHR activator: human AHR activation; AHR-responsive luciferase reporter cells, luminescence; 2.5% of 320,000 active; activation, % at 5 µM; P35869; in the data active = activation above about 47%;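 also: 0% = vehicle wells and 100% = reference agonist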
CTSL1 counter: cathepsin L1 inhibition, PFM18AAP counter-screen; recombinant F. hepatica cathepsin L1, Z-Leu-Arg-MCA fluorescence; inhibition, % at 5.96 µM; 0.49% of 300,000 active; AID 1906;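 active = inhibition above the mean of all tested compounds plus 3 SD, set per screening campaign, cut at about 17% in these data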;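 also: 0% = plate median of test compound wells and 100% = 1 µM Z-Phe-Ala-diazomethylketone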
SENP1 FRET inh: SENP1 (human) catalytic domain inhibition | AID 624204 | recombinant SENP1 catalytic domain, CyPet-SUMO1-YPet FRET cleavage | Q9P0U3 | 0.21% of 360,000 active | inhibition, % at 10 µM;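 active = inhibition at least 30% at 10 µM, raw YFP signal under a set limit, fluorescence ratio 0.5 to 1.5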;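 also: 0% = enzyme with DMSO and 100% = no enzyme wells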
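Test system: hSENP1 catalytic domain, recombinant; Amount: 20 pM final SENP1 enzyme; Medium: Tris pH 8 buffer plus EDTA, NaCl, BME, BSA, NP40, catalase; Schedule: 50 min enzyme reaction, room temperature, light-protected; Technique: FRET fluorescence in CFP and YFP emission channels; Controls: no-enzyme wells low, DMSO-plus-enzyme wells high control.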
Active calls of the source: *; x = no result shown. In the library only some 4.2% were active in any assay of this set; here they are far more common.

SMILES	PfM18AAP inh	GAA850 FXN act	HDAC3 inh	AHR activator	CTSL1 counter	SENP1 FRET inh
O=C(Cn1cnc2ccccc2c1=O)c1ccc2c(c1)OCCO2	10	4	-12	9	2	-3
Cc1ccc(SCC2=NN(c3nc(C)cc(C)n3)C(=O)C2)cc1	2	1	-1	1	-6	1
Cc1cccc(NC(=O)C(C)Sc2ncnc3sccc23)c1 (stereo unspecified)	x	-1	x	x	x	-5
CN1CCN(C(=O)C2=C[C@@H](c3ccc(Br)cc3)C[C@@H](OCc3ccc(CO)cc3)O2)CC1	2	-2	-2	5	17*	-2
O=C(Nc1ccc2cccnc2c1)c1ccc(Br)cc1	-15	2	6	50*	4	1
Cc1ccc(N2C(=O)c3ccc(N)cc3C2=O)cc1C	8	5	4	-1	1	-25
Cc1ccc(S(=O)(=O)n2ccc(OC(=O)c3cccs3)n2)cc1	4	1	90*	-3	-12	3
O=C1CN(C(=O)c2ccc3nc(Cc4cccc(Cl)c4)oc3c2)CCN1	-2	-1	4	-1	-4	-1
Cn1c(-c2ccc(N)cc2)nc2ccccc21	-7	6	-35	4	-3	0
O=C(N/N=C/c1cn(-c2ccccc2)nc1-c1cc2ccccc2o1)c1c[nH]c2ccccc12	-24	4	-16	109*	0	2
O=C(Nc1ccsc1C(=O)O)c1ccccc1	-11	2	8	5	6	-1
Clc1ccc(OCCn2ccnc2)c(Br)c1	6	0	-2	33	-5	2
CC(C)CN=CC1=C(O)c2ccccc2C1=O	-13	2	11	3	0	4
Cc1ccc(-c2nnc(-c3ccc4c(c3)OCO4)o2)cc1	-1	6	-4	79*	-1	0
COc1ccc(CC(=O)N/N=C/c2c(C)n(C)c3ccccc23)cc1OC	8	-2	3	48*	1	-7
CCOc1ccc(OCCC(=O)Nc2cccc(S(=O)(=O)N3CCCC3)c2)cc1	x	1	x	x	x	2
CCCONC(=O)Nc1ccccc1[N+](=O)[O-]	-6	2	0	53*	-1	2
Cc1c(/C=C2\NC(=O)NC2=O)c2ccccc2n1C	6	-1	5	75*	1	-10
S=C(NC1CCCCC1)c1ccc2c(c1)OCO2	8	-1	1	10	0	0
N#Cc1cccc(C(=O)C(=O)N2CCN(C(=O)OCc3ccccc3)CC2)c1	x	x	x	x	x	0
CCC(=O)Nc1ccc(C(=O)CSc2nc(N)cc(N)n2)cc1	23	0	8	3	-2	-1
COc1ccccc1N1CCN(C(=O)c2ccc(-c3nc4ccccc4s3)o2)CC1	x	1	x	25	x	-22
CCOc1c2ccc(C(=O)NCC34CC5CC(CC(C5)C3)C4)cc2nn1CC	0	1	-25	51*	2	1
Cn1ncc([N+](=O)[O-])c1C(=O)Nc1ccc(Cl)cc1	-6	0	-5	72*	3	-1
COc1cc(OC)cc(C(=O)NNc2nc3cc4c(cc3s2)OCO4)c1	31*	2	-3	21	-6	-4
SMILES	PfM18AAP inh	GAA850 FXN act	HDAC3 inh	AHR activator	CTSL1 counter	SENP1 FRET inh
O=C(O)c1ccc(Cl)cc1Nc1nc2cc(Cl)ccc2o1	-2	0	-2	59*	-2	3
COc1ccc(C#Cc2c(-c3ccc(OC)cc3)oc3ccc(-c4ccc(OC)cc4)cc23)cc1	x	-2	-10	1	-1	-2
N#Cc1c(N)c2ccccn2c1C(=O)c1ccc(Br)cc1	8	5	0	61*	2	-1
CCNC(=O)C1(C)CCN(C(=O)c2ccc(C(F)(F)F)cc2)C1 (stereo unspecified)	x	1	x	x	x	4
CCc1ccc(CNC(=O)CCC(=O)n2ncc3cc(C)ccc32)cc1	6	0	1	3	0	4
O=[N+]([O-])c1cc(S(=O)(=O)Nc2ccccc2)ccc1N1CCN(c2ccc(O)cc2)CC1	30*	-1	x	-1	4	-13
COc1ccc(Cn2c3ccc(OC)cc3c3nc4ccccc4nc32)cc1	3	4	-10	3	1	17
N#Cc1ccccc1NC(=O)CSc1nnc(-c2ccccc2)n1-c1ccccc1	0	-2	-1	65*	-4	-1
Cn1c(C(=O)Nc2ccc(Cl)cc2)cc2cc(Cl)ccc21	2	-1	-9	68*	3	0
Nc1nc(-c2ccccc2)nn1C(=O)c1ccco1	-6	-1	3	1	1	1
O=C(NC1CCCCC1)C(c1ccc(-c2ccccc2)cc1)n1c(=O)c(-c2ccco2)nc2ccccc21 (stereo unspecified)	x	x	x	x	x	-34
O=C(Nc1ccc2c(c1)oc1ccc(S(=O)(=O)N3CCCC3)cc12)C1CC1	1	0	-2	-6	2	1
O=C(N/N=C/c1ccc(Cl)cc1Cl)c1ccc(-n2cnnn2)cc1	x	0	-11	0	x	-1
CC(=O)c1ccc(Nc2cc(C)nc3c(C)cccc23)cc1	1	0	-1	49*	5	-7
CCOC(=O)COc1ccccc1/C=C\[N+](=O)[O-]	32*	-11	-2	0	3	1
CC1CCN(C(=O)Nc2ccc3nsnc3c2)CC1	6	6	-1	13	-1	22
COc1cc([N+](=O)[O-])ccc1-c1ccc(/C=N/NC(=O)OC(C)(C)C)o1	6	1	-6	-6	1	-34
O=C(NNC(=O)c1cc2ccccc2cc1O)c1cccs1	29*	2	-1	2	-4	-8
COc1ccccc1Oc1ccc2c(c1)C(=O)N(c1cccc(O)c1)C2=O	31*	2	-6	-2	1	-25
O=C(COC(=O)CNC(=O)C1CCCCC1)Nc1ccc2c(c1)OCCO2	-2	-1	-4	3	34*	1
O=C(NCCc1ccccc1)c1nc2nc(-c3cccs3)cc(C(F)(F)F)n2n1	9	4	-110	77*	4	-28
Cc1nn(-c2ccccc2)c(N2CCCC2)c1/C=C1\N=C(c2ccccc2)OC1=O	-1	2	5	-1	56*	6
CC1(CC(=O)N/N=C/c2cc3c(cc2Br)OCO3)OCCO1	3	3	8	31	17*	2
COc1ccc(C(=O)Cc2ccc3c(c2)OCO3)c(O)c1	-3	4	1	5	0	0
Oc1cc(-n2cccn2)c(O)cc1-n1cccn1	85*	-2	1	1	-2	-3
COc1cc(/C=C2\SC(=S)N(NC(C)=O)C2=O)ccc1OC(=O)c1ccco1	x	4	27*	0	x	20
CC(=O)N(CCC(c1ccco1)C(C)C)Cc1ccc(OC(C)C)cc1 (stereo unspecified)	-3	2	-11	0	17*	-7
O=C1CN=CN=CN1c1ccc(Cl)cc1Cl	40*	-1	-3	-2	-2	0
Fc1ccc(C2=CC(c3ccc(Br)o3)n3ncnc3N2)cc1 (stereo unspecified)	13	0	3	87*	6	-28
